According to ChEMBL document CHEMBL4828720, “Macrocyclic Immunoproteasome Inhibitors as a Potential Therapy for Alzheimer's Disease” (J Med Chem, 2021):

Key:
[1] = Inhibition of human 20S proteasome Y using Ac-nLPnLD-AMC as fluorogenic substrate measured every minute for 1 hr by fluorescence assay
Procedure, shortened: (§1)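 Preincubated 1 h with inhibitor at 3-10,000 nM (8 concentrations). Substrates at 100 μM: Ac-PAL-AMC (LMP2), Ac-nLPnLD-AMC (Y), Ac-ANW-AMC (LMP7). Ac-WLA-AMC (X) at 20 μM. AMC fluorescence (360/460 nm) read each minute for 1 h; 3 replicates.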

[2] = Inhibition of human 20S proteasome X using Ac-WLA-AMC as fluorogenic substrate measured every minute for 1 hr by fluorescence assay
Procedure, shortened: as §1, with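 “Purified human 20S constitutive or immunoproteasome, 50 ng in 20 mM Tris-HCl, 0.5 mM EDTA, 0.035% SDS, pH 8.0. Preincubated” for “Preincubated”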

[3] = biological target: T1, Proteasome subunit beta type-9 (Homo sapiens, UniProt P28065); experiment: Inhibition of human 20S proteasome LMP2 using Ac-PAL-AMC as fluorogenic substrate measured every minute for 1 hr by fluorescence assay; procedure, shortened: as §1
T1 sequence (P28065 whole entry): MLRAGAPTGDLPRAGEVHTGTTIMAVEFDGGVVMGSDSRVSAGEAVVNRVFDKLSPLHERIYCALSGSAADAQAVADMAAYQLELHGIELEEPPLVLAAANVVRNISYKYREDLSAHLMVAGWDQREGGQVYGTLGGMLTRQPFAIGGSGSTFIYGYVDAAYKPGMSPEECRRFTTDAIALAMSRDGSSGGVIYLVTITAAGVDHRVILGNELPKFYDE

[4] = biological target: T2, Proteasome subunit beta type-8 (Homo sapiens, UniProt P28062); experiment: Inhibition of human 20S proteasome LMP7 using Ac-ANW-AMC as fluorogenic substrate measured every minute for 1 hr by fluorescence assay
T2 sequence (P28062 whole entry): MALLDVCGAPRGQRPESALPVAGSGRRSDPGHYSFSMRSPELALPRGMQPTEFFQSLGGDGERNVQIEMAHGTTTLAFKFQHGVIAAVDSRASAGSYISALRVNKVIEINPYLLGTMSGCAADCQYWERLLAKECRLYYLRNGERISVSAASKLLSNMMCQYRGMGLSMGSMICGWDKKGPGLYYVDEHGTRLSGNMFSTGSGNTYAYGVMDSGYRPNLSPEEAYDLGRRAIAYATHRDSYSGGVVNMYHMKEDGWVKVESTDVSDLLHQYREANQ
Procedure, shortened: as §1, with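 “Purified human 20S constitutive or immunoproteasome, 50 ng in 20 mM Tris-HCl, 0.5 mM EDTA, 0.035% SDS, pH 8.0. Preincubated” for “Preincubated”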

[5] = biological target: T1, Proteasome subunit beta type-9; experiment: Inhibition of human 20S proteasome LMP2 activity in human RPMI-8226 cells using Ac-PAL-AMC as fluorogenic substrate incubated for 72 hrs by fluorescence assay; format: cell-based
[6] = biological target: T1, Proteasome subunit beta type-9; experiment: Inhibition of human 20S proteasome LMP2 activity in human RPMI-8226 cells overexpressing ABCB1 using Ac-PAL-AMC as fluorogenic substrate incubated for 72 hrs by fluorescence assay; format: cell-based
Homo sapiens = organism: Homo sapiens; experiment: Selectivity index, ratio of IC50 for inhibition of human 20S proteasome LMP2 activity in human RPMI-8226 cells overexpressing ABCB1 to IC50 for inhibition of human 20S proteasome LMP2 activity in human RPMI-8226 cells; format: cell-based
Procedure, shortened: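 Carfilzomib-resistant RPMI 8226/ABCB1 line, kept drug-free for two weeks, alongside parental RPMI 8226. Cells exposed to varying inhibitor concentrations for 72 h, n=3 per concentration. Lysates (5 μg protein, pH 8.0 Tris/EDTA/0.035% SDS buffer) read with 100 μM Ac-PAL-AMC at ex 360/em 460 nm every minute for 1 h. IC50 from curve fitting, mean ± SD.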

Row | SMILES | IC50 [1] | IC50 [2] | IC50 [3] | IC50 [4] | IC50 [5] | IC50 [6] | Ratio IC50 (Homo sapiens)
1 | CC(C)C[C@H](NC(=O)[C@@H]1Cc2ccc(cc2)OCCCCCCCCC(=O)N2CCC[C@H]2C(=O)N1)C(=O)[C@@]1(C)CO1 | 414 nM | 5 µM | 414 nM | 0.342 µM | – | – | –
2 | CC(C)C[C@H](NC(=O)[C@@H]1COCCCCCC(=O)N2CC(F)(F)C[C@H]2C(=O)N1)C(=O)[C@@]1(C)CO1 | – | > 10 µM | 238 nM | > 10 µM | – | – | –
3 | C[C@]1(C(=O)[C@H](Cc2ccccc2)NC(=O)[C@@H]2COCCCCCC(=O)N3CCC[C@H]3C(=O)N2)CO1 | – | > 10 µM | 251 nM | > 10 µM | – | – | –
4 | CC(C)C[C@H](NC(=O)[C@@H]1COCCCCCCC(=O)NCC(=O)N2CCC[C@H]2C(=O)N1)C(=O)[C@@]1(C)CO1 | – | > 10 µM | 65.6 nM | > 10 µM | > 10000 nM | > 10000 nM | –
5 | CC(C)C[C@H](NC(=O)[C@@H]1COCCCCCC(=O)N2CC[C@H]2C(=O)N1)C(=O)[C@@]1(C)CO1 | – | > 10 µM | 261 nM | > 10 µM | – | – | –
6 | CC(C)C[C@H](NC(=O)[C@H](Cc1ccccc1)NC(=O)[C@@H]1CCCN1C(=O)CNC(=O)c1cnccn1)C(=O)[C@@]1(C)CO1 | – | > 10 µM | – | – | – | – | –
7 | CC(C)C[C@H](NC(=O)[C@@H]1COCCCCCCC(=O)N2CCC[C@H]2C(=O)N1)C(=O)[C@@]1(C)CO1 | – | 4.64 µM | 563 nM | > 10 µM | – | – | –
8 | CC(C)C[C@H](NC(=O)[C@@H]1COCCCCCC(=O)N2C[C@H](F)C[C@H]2C(=O)N1)C(=O)[C@@]1(C)CO1 | > 10000 nM | > 10 µM | 2130 nM | > 10 µM | – | – | –
9 | C[C@]1(C(=O)[C@H](CC2CCCCC2)NC(=O)[C@@H]2Cc3ccc(cc3)OCCCCCCCC(=O)N3CCC[C@H]3C(=O)N2)CO1 | – | 5 µM | 168 nM | 2.69 µM | – | – | –
10 | CC(C)C[C@H](NC(=O)[C@@H]1COCCCCCC(=O)NCC(=O)N2CCC[C@H]2C(=O)N1)C(=O)[C@@]1(C)CO1 | – | > 10 µM | 69.4 nM | > 10 µM | > 10000 nM | > 10000 nM | –
11 | CC(C)C[C@H](NC(=O)[C@@H]1COCCCCCC(=O)N2CCCC[C@H]2C(=O)N1)C(=O)[C@@]1(C)CO1 | – | > 10 µM | 1240 nM | > 10 µM | – | – | –
12 | C[C@]1(C(=O)[C@H](CC2CCCCC2)NC(=O)[C@@H]2COCCCCCC(=O)N3CCC[C@H]3C(=O)N2)CO1 | – | > 10 µM | 523 nM | 5.77 µM | – | – | –

More lines, main results first:

Row | IC50 [1] | IC50 [2] | IC50 [3] | IC50 [4] | IC50 [5] | IC50 [6] | SMILES | Ratio IC50 (Homo sapiens)
13 | – | > 10 µM | – | – | – | – | CC(=O)NCC(=O)N1CCC[C@H]1C(=O)N[C@@H](Cc1ccccc1)C(=O)N[C@@H](CC(C)C)C(=O)[C@@]1(C)CO1 | –
14 | 1500 nM | 1.08 µM | 413 nM | > 10 µM | 35.8 nM | 147 nM | CC(C)C[C@H](NC(=O)[C@@H]1COCCCCCC(=O)N2CCC[C@H]2C(=O)N1)C(=O)[C@@]1(C)CO1 | 4.1
15 | – | > 10 µM | 423 nM | > 10 µM | – | – | CC(C)C[C@H](NC(=O)[C@@H]1Cc2ccc(cc2)OCCCCCCC(=O)N2CCC[C@H]2C(=O)N1)C(=O)[C@@]1(C)CO1 | –
16 | – | > 10 µM | 4580 nM | > 10 µM | – | – | CC(C)C[C@H](NC(=O)[C@@H]1COCCCCCC(=O)N2CCC[C@@]2(C)C(=O)N1)C(=O)[C@@]1(C)CO1 | –
17 | 715 nM | 4.77 µM | 129 nM | 1.52 µM | 33.9 nM | 161 nM | CC(C)C[C@H](NC(=O)[C@@H]1Cc2ccc(cc2)OCCCCCCCC(=O)N2CCC[C@H]2C(=O)N1)C(=O)[C@@]1(C)CO1 | 4.7
18 | – | > 10 µM | 158 nM | > 10 µM | – | – | CC(C)C[C@H](NC(=O)[C@@H]1COCCCCCCCC(=O)N2CCC[C@H]2C(=O)N1)C(=O)[C@@]1(C)CO1 | –
